The source of these data is ChEMBL document CHEMBL4680340, “Discovery and structure activity relationship of glyoxamide derivatives as anti-hepatitis B virus agents” (Bioorg Med Chem, 2021).

As a reminder, the EC50 is the concentration needed to bring the measured effect to its halfway point. As a reminder, the EC90 is the point of the concentration-response curve where the effect stands at 90%. As a reminder, the CC50 is the concentration giving 50% cytotoxicity.

Data set [1] relates to Hepatitis B virus. As to the kind of experiment: Antiviral activity against Hepatitis B virus infected in human HePAD38 cells assessed as reduction in viral DNA replication incubated for 7 days by RT-PCR analysis. It is filed as functional, organism-based. The note with it: HePAD38, 168 h; for EC90: time 7 day. An outline of the steps: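 HepAD38 cells seeded and held 2 days at 37 °C, 5% CO2, then washed with PBS; compounds added in duplicate at various concentrations in tetracycline-free medium (from 40 mM stocks). Day 7: total DNA extracted, HBV DNA quantified by real-time PCR; ΔCT against untreated tetracycline-free control; EC50 and EC90 computed.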

A short description of data set [2]: Cytotoxicity against human PBMC cells assessed as reduction in cell viability by MTT assay. It is filed as cell-based. (In general: Tetrazolium dyes change colour on reduction, which living cells bring about.)
Data set [3] in a line: Cytotoxicity against human CEM cells assessed as reduction in cell viability by MTT assay. It is filed as cell-based. Conditions: CEM (CCRF-CEM) cells.
A short description of data set [4]: Cytotoxicity against African green monkey Vero cells assessed as reduction in cell viability by MTT assay. It is filed as cell-based. The note with it: chlorocebus sabaeus.
Data set [5] in a line: Cytotoxicity against human HepG2 cells assessed as reduction in cell viability by MTT assay. In kind it is cell-based.
The nature of data set [6]: Therapeutic index, ratio of CC50 for human HepG2 cells to IC50 for Hepatitis B virus infected in human HePAD38 cells. It is filed as toxicity, cell-based. The note with it: read-out: Ratio CC50/IC50.

For the compound `CCOC(=O)C1=C(CN2CCOCC2)NC(c2nccs2)=NC1c1ccc(F)cc1Br` (centres undefined), in data set [1], the EC50 worked out at 0.08 µM and the EC90 was 0.28 µM.
The matching figures for `O=C(Nc1ccc(F)c(F)c1)c1cc(S(=O)(=O)N2CC(F)(F)C2)ccc1F`: 1.2 µM and 6.3 µM.
For the compound `Cc1c(C(=O)C(=O)Nc2nc3ccccc3[nH]2)c(C)n(C)c1C(=O)Nc1ccc(F)c(F)c1`, the EC50 in data set [1] was 0.21 µM. Also, the EC90 in data set [1] was 3.44 µM. Moreover, the CC50 in data set [2] stood at 90 µM; in data set [3] it was 35.8 µM; in data set [4], 46.9 µM; in data set [5] it was 74.9 µM.
For `C#CCNC(=O)C(=O)c1c(C)c(C(=O)Nc2ccc(F)c(F)c2)n(C)c1C`, the EC50 in data set [1] was found to be 0.003 µM. The EC90 in data set [1] was 0.014 µM. The cytotoxic concentration (CC50) in data set [2] was greater than 100 µM; in data set [3], greater than 100 µM; in data set [4], 46.4 µM; in data set [5], greater than 100 µM. The selectivity ratio in data set [6] is greater than 33300.
As to `Cn1cc(C(=O)C(=O)N2CCOCC2)cc1C(=O)Nc1ccc(F)c(F)c1`, the EC50 in data set [1] came to 1.1 µM. Moreover, the EC90 in data set [1] was found to be 4.62 µM. For the same compound, the CC50 in data set [2] is greater than 100 µM; in data set [3], greater than 100 µM; in data set [4], 41.9 µM; in data set [5] it was 93.9 µM.
Turning to `Cn1cc(C(=O)C(=O)NOC2CCCC2)cc1C(=O)Nc1ccc(F)c(F)c1`, the half-maximal effective concentration (EC50) in data set [1] stood at 0.56 µM. In data set [1], the EC90 is 2.95 µM. The CC50 in data set [2] is no less than 100 µM; in data set [3] it was 37.9 µM; in data set [4], 80.1 µM; in data set [5], greater than 100 µM.
Turning to `Cc1c(C(=O)C(=O)Nc2ccccn2)c(C)n(C)c1C(=O)Nc1ccc(F)c(F)c1`, the EC50 in data set [1] stood at 0.004 µM. For the same compound, the EC90 in data set [1] came out at 0.06 µM. Also, the CC50 is greater than 100 µM in data set [2], 14.6 µM in data set [3], greater than 100 µM in data set [4] and 83.7 µM in data set [5].
For the compound `CCN(CC)C(=O)C(=O)c1c(C)c(C(=O)Nc2ccc(F)c(F)c2)n(C)c1C`, the EC50 in data set [1] was determined as 0.58 µM. The 90% effect concentration (EC90) in data set [1] turned out to be 5.64 µM. Also, the CC50 in data set [2] was 91.7 µM; in data set [3], 16.8 µM; in data set [4], greater than 100 µM; in data set [5] it was 89.9 µM.
On to `Cc1c(C(=O)C(=O)NCc2ccccn2)c(C)n(C)c1C(=O)Nc1ccc(F)c(F)c1`, for which the concentration giving a half-maximal response (EC50) in data set [1] came to 0.16 µM. Further, the EC90 in data set [1] was determined as 2.02 µM. Besides, the CC50 in data set [2] was greater than 100 µM; in data set [3], 38.4 µM; in data set [4], 9.6 µM; in data set [5] it was 7.2 µM.
Take `Cc1c(C(=O)C(=O)N2CCN(C)CC2)c(C)n(C)c1C(=O)Nc1ccc(F)c(F)c1`: in data set [1], the EC50 worked out at 0.005 µM. Further, in data set [1], the EC90 was 0.1 µM. The CC50 was no less than 100 µM in data set [2], 24.7 µM in data set [3], no less than 100 µM in data set [4] and 95.4 µM in data set [5].
As for `Cn1cc(C(=O)C(=O)NCC#N)cc1C(=O)Nc1ccc(F)c(F)c1`, the EC50 in data set [1] was 5.16 µM. Also, in data set [1], the EC90 amounted to 10 µM. Moreover, the CC50 was greater than 100 µM in data set [2], greater than 100 µM in data set [3], 91.4 µM in data set [4] and greater than 100 µM in data set [5].
`C#CCNC(=O)C(=O)c1cc(C(=O)Nc2ccc(F)c(F)c2)n(C)c1`: the EC50 in data set [1] is 5.6 µM. For the same compound, the EC90 in data set [1] is greater than 10 µM. For the same compound, the CC50 is 57.9 µM in data set [2], 70.3 µM in data set [3], 89 µM in data set [4] and greater than 100 µM in data set [5].
As for `Cc1c(C(=O)C(=O)Nc2nccs2)c(C)n(C)c1C(=O)Nc1ccc(F)c(F)c1`, the EC50 in data set [1] turned out to be 0.006 µM. In data set [1], the EC90 came to 0.03 µM. Besides, the CC50 in data set [2] was greater than 100 µM; in data set [3] it was 26.8 µM; in data set [4], greater than 100 µM; in data set [5], 83.9 µM.
`Cn1cc(C(=O)C(=O)Nc2nccs2)cc1C(=O)Nc1ccc(F)c(F)c1`: in data set [1], the EC50 is 0.47 µM. For the same compound, the EC90 in data set [1] came to 4.1 µM. In addition, the CC50 is greater than 100 µM in data set [2], greater than 100 µM in data set [3], 31.2 µM in data set [4] and greater than 100 µM in data set [5].
In the case of `Cn1cc(C(=O)C(=O)Nc2ccccc2)cc1C(=O)Nc1ccc(F)c(F)c1`, in data set [1], the EC50 is 0.08 µM. Moreover, the EC90 in data set [1] came out at 1.8 µM. Also, the CC50 is greater than 100 µM in data set [2], greater than 100 µM in data set [3], 13.4 µM in data set [4] and greater than 100 µM in data set [5].
Consider `Cc1c(C(=O)C(=O)NCc2nccn2C)c(C)n(C)c1C(=O)Nc1ccc(F)c(F)c1`, for which the EC50 in data set [1] was determined as 0.01 µM. Besides, the EC90 in data set [1] came out at 0.17 µM. Moreover, the CC50 was greater than 100 µM in data set [2], 46.9 µM in data set [3], 50.6 µM in data set [4] and 34.7 µM in data set [5].
Regarding `Cn1cc(C(=O)C(=O)NCc2ccccc2)cc1C(=O)Nc1ccc(F)c(F)c1`, in data set [1], the EC50 came to 0.41 µM. Further, in data set [1], the concentration for an effect of 90% (EC90) turned out to be 7.95 µM. In addition, the CC50 in data set [2] was greater than 100 µM; in data set [3], greater than 100 µM; in data set [4], 62.4 µM; in data set [5], greater than 100 µM.
On to `Cn1cc(C(=O)C(=O)N2CC(F)(F)C2)cc1C(=O)Nc1ccc(F)c(F)c1`, for which, in data set [1], the EC50 was 3.8 µM. The EC90 in data set [1] was found to be 9.67 µM. In addition, the CC50 in data set [2], in data set [3], in data set [4] and in data set [5] was greater than 100 µM throughout.
In the case of `C=CCNC(=O)C(=O)c1cc(C(=O)Nc2ccc(F)c(F)c2)n(C)c1`, the EC50 in data set [1] amounted to 0.09 µM. The EC90 in data set [1] was 3.05 µM. Moreover, the CC50 was greater than 100 µM in data set [2], greater than 100 µM in data set [3], 68.1 µM in data set [4] and greater than 100 µM in data set [5].
As for `C=C1[C@H](CO)[C@@H](O)C[C@@H]1n1cnc2c(=O)[nH]c(N)nc21`, the EC50 in data set [1] turned out to be 0.0006 µM. Moreover, in data set [1], the EC90 was determined as 0.011 µM. Further, the CC50 in data set [2] was 15.7 µM; in data set [3] it was greater than 100 µM; in data set [4], greater than 100 µM; in data set [5], greater than 100 µM.
Turning to `Nc1ccn([C@@H]2CS[C@H](CO)O2)c(=O)n1` [LAMIVUDINE], in data set [1], the EC50 was found to be 0.41 µM. In addition, in data set [1], the EC90 came to 1.65 µM. Besides, the CC50 in data set [2], in data set [3], in data set [4] and in data set [5] was greater than 100 µM each time.
